Results taken from PMC9444296 (Investigative Radiology, 2022).
Entries after “also recorded” stand apart in the source; their conditions may differ. Where two headings read alike, the source gives them in different places.

Assays:
[1] = Biodistribution in SD rats; assay type: in vivo, rat; details: for AUC(0–48h) / AUCINF / Cmax / Gd concentration in the brain: SD rat; for AUC(0–48h) / AUCINF / Cmax: 0.1 mmol/kg single IV, Gd by ICP-MS; for Gd concentration in the brain: 0.1 mmol/kg IV, ICP-MS (LLOQ 0.1 μg/g)
Outline: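 Rats, 30 in total (3/sex/group), received a single IV injection of 0.1 mmol/kg. Blood and tissues were taken predose and at 10 and 30 min and 2, 6 and 48 h. Gd was measured by ICP-MS, and parameters came from noncompartmental analysis.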

[2] = Plasma stability, human plasma; assay type: in vitro ADME; details: 0.5 mM, 37°C, HPLC; for average remaining percentage of intact MT218: n = 2
Outline: (§1)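 Test compound at 0.5 mM was incubated in human, rat or dog plasma at 37°C for up to 48 h, with PBS as control. Samples were mixed with methanol, centrifuged, and the intact compound was quantified by analytical reversed-phase (C18) HPLC.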

[3] = Plasma protein binding, human plasma; assay type: in vitro ADME; details: 37°C, 3 min, 10 kDa ultrafiltration, Gd by ICP-OES, n = 4
Outline: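 Test compound at 50, 80 or 110 μM was incubated with human, dog or rat plasma (alongside HSA 40 mg/mL and PBS) at 37°C for 3 min. Mixtures were kept overnight and centrifuged to remove insolubles. Gd was measured by ICP-OES, and the binding ratio was taken as bound over total concentration.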

[4] = Metabolic stability in cynomolgus monkey hepatocytes; assay type: in vitro ADME; details: 2 hours of incubation, LC-MS/MS
[5] = target: CYP2C8 (Homo sapiens, UniProt P10632); experiment: CYP2C8 inhibition in human liver microsomes; assay type: in vitro ADME; details: highest test concentration (100 μM)
[6] = tested on: GABAA; experiment: SAFETYscan E/IC50 assay, GABAA; assay type: biochemical; details: concentration range 0.005 to 100 μM
Outline: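 Contract-laboratory in vitro panel of 78 targets, run in agonist and/or antagonist modes under provider SOPs over 0.005 to 100 μM. Panel formats included enzyme fragment complementation, FLIPR-based cellular assays, kinase binding and enzymatic assays.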

[7] = target: OAT1 (Homo sapiens, UniProt Q4U2R8); experiment: OAT1 inhibition, HEK293 cells; assay type: in vitro ADME; details: 1, 5, 10, 50, and 100 μM
[8] = target: MATE2K (Homo sapiens, UniProt Q86VL8); experiment: MATE2K inhibition, HEK293 cells; assay type: in vitro ADME; details: 1, 5, 10, 50, and 100 μM
[9] = target: hERG (Homo sapiens, UniProt Q12809); details: HEK293, whole-cell patch clamp
[10] = target: OATP1B1 (Homo sapiens, UniProt Q9Y6L6); experiment: OATP1B1 inhibition, HEK293 cells; assay type: in vitro ADME; details: 1, 5, 10, 50, and 100 μM
[11] = tested on: CNS functions; experiment: CNS safety pharmacology; assay type: in vivo, rat; details: SD rats, single IV 0.1, 0.3, and 1.0 mmol/kg, functional observational battery
Outline: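 GLP study in SD rats, 5/sex/group, given a single IV dose of 0, 0.1, 0.3 or 1 mmol/kg. A functional observational battery was run at 0.25, 0.75, 1.5 and 4 h post-dose: home-cage, hand-held and open-field observations, responses to stimuli, forelimb grip strength and body temperature.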

[12] = Plasma stability, dog plasma; assay type: in vitro ADME; details: 0.5 mM, 37°C, HPLC; for average remaining percentage of intact MT218: n = 2
Outline: as §1

[13] = target: EDB protein fragment (Homo sapiens, UniProt P02751); experiment: Binding affinity by surface plasmon resonance; details: read-out: average binding affinity (Kd); SPR, n = 4
Outline: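 EDB protein fragment desalted into 10 mM PBS pH 7.4, then amine-coupled to a CM5 chip active cell (25 μg/mL in 10 mM acetate pH 4.5, 3 min at 10 μL/min, about 1500 RU). Both cells were ethanolamine-blocked (pH 8.5, 7 min). Test compound (1.0 mM stock in 0.05% Tween-20/10 mM PBS pH 7.4 running buffer) was injected at varying concentrations for 120 s at 50 μL/min, with 5 min dissociation. Kd came from instrument evaluation software.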

Sequence of hERG (Q12809 whole entry): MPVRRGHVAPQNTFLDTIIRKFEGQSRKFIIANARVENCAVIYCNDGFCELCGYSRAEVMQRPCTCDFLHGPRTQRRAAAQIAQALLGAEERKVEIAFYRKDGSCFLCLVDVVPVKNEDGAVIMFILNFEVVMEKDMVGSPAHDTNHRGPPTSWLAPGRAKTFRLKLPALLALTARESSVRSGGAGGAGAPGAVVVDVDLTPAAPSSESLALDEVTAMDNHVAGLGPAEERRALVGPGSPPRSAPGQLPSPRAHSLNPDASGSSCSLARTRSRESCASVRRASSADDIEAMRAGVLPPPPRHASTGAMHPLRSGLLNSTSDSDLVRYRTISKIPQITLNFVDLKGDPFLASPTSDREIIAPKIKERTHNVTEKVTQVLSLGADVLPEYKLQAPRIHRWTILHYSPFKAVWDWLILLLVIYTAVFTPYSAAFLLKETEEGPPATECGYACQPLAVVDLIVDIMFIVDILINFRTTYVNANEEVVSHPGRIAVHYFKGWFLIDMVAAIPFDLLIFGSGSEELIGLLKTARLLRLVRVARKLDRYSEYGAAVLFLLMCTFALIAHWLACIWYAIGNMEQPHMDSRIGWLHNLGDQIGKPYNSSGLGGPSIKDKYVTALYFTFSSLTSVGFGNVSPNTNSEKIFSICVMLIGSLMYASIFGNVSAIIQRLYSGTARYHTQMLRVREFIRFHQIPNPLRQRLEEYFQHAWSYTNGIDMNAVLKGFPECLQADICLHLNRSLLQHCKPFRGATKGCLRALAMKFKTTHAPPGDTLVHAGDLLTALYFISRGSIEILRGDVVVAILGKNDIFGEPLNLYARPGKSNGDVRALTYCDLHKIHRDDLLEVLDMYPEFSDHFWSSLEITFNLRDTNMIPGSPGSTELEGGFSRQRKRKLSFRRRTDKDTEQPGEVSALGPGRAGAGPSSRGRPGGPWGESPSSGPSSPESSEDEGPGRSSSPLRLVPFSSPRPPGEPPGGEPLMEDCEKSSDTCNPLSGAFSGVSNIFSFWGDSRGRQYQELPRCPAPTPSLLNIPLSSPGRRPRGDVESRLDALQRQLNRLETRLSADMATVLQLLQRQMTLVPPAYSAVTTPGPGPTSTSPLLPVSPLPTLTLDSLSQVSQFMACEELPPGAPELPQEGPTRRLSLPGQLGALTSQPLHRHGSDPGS
Sequence of EDB protein fragment (P02751 1271-1359 limits assumed): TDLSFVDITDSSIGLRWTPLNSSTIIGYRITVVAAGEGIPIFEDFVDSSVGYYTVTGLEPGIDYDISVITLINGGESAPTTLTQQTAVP
Sequence of OAT1 (Q4U2R8 whole entry): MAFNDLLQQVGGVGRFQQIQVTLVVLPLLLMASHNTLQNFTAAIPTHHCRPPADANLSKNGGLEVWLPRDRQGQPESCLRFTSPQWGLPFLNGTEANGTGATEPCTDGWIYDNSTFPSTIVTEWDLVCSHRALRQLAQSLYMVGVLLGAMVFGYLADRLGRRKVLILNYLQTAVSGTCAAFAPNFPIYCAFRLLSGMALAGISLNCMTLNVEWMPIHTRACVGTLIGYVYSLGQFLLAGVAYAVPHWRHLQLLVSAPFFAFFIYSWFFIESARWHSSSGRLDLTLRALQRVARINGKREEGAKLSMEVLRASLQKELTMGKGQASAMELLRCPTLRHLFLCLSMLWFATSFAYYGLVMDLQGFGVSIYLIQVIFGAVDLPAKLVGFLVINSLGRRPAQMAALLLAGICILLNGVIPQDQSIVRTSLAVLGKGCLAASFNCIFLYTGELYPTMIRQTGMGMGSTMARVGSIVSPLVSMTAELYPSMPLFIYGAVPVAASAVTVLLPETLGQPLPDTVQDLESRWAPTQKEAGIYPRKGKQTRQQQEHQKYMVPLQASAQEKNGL
Sequence of OATP1B1 (Q9Y6L6 whole entry): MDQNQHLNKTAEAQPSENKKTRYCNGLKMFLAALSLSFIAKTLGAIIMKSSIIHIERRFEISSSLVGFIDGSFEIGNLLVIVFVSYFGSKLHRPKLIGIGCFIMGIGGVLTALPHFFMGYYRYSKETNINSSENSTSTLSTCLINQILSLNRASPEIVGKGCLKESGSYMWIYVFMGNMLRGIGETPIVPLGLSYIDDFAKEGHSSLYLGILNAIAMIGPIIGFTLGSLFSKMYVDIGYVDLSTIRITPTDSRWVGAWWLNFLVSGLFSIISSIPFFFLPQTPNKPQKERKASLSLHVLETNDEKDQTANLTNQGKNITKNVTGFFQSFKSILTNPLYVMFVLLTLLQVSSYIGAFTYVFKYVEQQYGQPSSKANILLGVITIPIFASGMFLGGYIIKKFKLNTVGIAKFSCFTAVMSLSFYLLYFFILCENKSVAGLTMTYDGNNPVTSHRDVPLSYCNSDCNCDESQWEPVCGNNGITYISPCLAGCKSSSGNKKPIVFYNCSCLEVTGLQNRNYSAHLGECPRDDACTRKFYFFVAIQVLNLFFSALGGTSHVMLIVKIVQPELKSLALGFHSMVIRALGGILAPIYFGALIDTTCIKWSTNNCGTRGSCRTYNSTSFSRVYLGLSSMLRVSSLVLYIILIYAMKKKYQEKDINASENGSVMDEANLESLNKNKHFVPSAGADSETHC
Sequence of MATE2K (Q86VL8 1-566 isoform Q86VL8-3): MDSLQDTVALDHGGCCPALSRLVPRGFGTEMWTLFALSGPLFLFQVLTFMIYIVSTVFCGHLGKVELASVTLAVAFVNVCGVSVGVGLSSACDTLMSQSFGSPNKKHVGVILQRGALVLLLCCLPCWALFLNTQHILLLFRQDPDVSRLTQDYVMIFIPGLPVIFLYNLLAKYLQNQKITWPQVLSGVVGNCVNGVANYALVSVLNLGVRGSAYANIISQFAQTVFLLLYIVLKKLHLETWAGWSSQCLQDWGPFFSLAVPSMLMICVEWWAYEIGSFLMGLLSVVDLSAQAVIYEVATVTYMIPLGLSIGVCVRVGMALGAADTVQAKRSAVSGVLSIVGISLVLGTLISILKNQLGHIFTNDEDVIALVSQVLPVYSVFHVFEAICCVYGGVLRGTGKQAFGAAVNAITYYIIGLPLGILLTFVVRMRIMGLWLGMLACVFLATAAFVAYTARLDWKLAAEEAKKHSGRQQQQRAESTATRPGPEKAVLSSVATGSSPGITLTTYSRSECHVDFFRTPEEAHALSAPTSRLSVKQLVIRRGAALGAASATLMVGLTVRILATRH
Sequence of CYP2C8 (P10632 whole entry): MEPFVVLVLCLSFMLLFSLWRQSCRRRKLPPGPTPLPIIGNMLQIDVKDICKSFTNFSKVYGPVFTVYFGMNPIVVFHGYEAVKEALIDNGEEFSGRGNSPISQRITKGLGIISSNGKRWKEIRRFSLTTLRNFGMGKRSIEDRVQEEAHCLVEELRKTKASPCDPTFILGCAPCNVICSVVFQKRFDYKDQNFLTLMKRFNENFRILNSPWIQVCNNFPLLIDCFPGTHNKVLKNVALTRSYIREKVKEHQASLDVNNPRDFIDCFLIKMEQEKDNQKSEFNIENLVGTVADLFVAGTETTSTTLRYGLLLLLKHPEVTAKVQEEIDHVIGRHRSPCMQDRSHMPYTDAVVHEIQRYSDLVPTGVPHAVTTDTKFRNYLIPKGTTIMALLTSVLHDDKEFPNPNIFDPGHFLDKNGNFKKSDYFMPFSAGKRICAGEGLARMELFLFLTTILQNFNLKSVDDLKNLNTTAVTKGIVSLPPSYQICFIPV

ZD2-N3-Gd(HP-DO3A) [MT218]
AUC(0–48h) ([1]; Brain): 0.86 µg·h/g
AUCINF ([1]; Brain): 0.87 µg·h/g
Cmax ([1]; Brain): 1.10 µg/g
AUC(0–48h) ([1]; Fat): 3.18 µg·h/g
AUCINF ([1]; Fat): 3.23 µg·h/g
Cmax ([1]; Fat): 4.07 µg/g
AUC(0–48h) ([1]; Gonads): 11.78 µg·h/g
AUCINF ([1]; Gonads): 17.48 µg·h/g
Cmax ([1]; Gonads): 7.22 µg/g
AUC(0–48h) ([1]; Heart): 7.15 µg·h/g
AUCINF ([1]; Heart): 7.56 µg·h/g
Cmax ([1]; Heart): 7.54 µg/g
AUC(0–48h) ([1]; Kidney): 481.54 µg·h/g
AUCINF ([1]; Kidney): 2936.07 µg·h/g
Cmax ([1]; Kidney): 74.89 µg/g
AUC(0–48h) ([1]; Liver): 17.22 µg·h/g
AUCINF ([1]; Liver): 27.86 µg·h/g
Cmax ([1]; Liver): 4.73 µg/g
AUC(0–48h) ([1]; Lung): 17.81 µg·h/g
AUCINF ([1]; Lung): 19.50 µg·h/g
Cmax ([1]; Lung): 14.28 µg/g
AUC(0–48h) ([1]; Lymph nodes): 27.63 µg·h/g
AUCINF ([1]; Lymph nodes): 51.39 µg·h/g
Cmax ([1]; Lymph nodes): 12.53 µg/g
AUC(0–48h) ([1]; Muscle): 4.27 µg·h/g
AUCINF ([1]; Muscle): 4.29 µg·h/g
Cmax ([1]; Muscle): 5.51 µg/g
AUC(0–48h) ([1]; Plasma): 34060 ng·h/mL
AUCINF ([1]; Plasma): 34180 ng·h/mL
Cmax ([1]; Plasma): 44960 ng/mL
AUC(0–48h) ([1]; Prostate): 12.05 µg·h/g
AUCINF ([1]; Prostate): 13.12 µg·h/g
Cmax ([1]; Prostate): 6.05 µg/g
Gd concentration in the brain ([1]; 2 hours post-injection): reached LLOQ
Gd concentration in the brain ([1]; 6 hours post-injection): No detectable Gd deposition; also recorded: undetectable
AUC(0–48h) ([1]; Skeleton): 11.83 µg·h/g
AUCINF ([1]; Skeleton): 12.16 µg·h/g
Cmax ([1]; Skeleton): 4.58 µg/g
AUC(0–48h) ([1]; Skin): 28.54 µg·h/g
AUCINF ([1]; Skin): 30.96 µg·h/g
Cmax ([1]; Skin): 17.21 µg/g
AUC(0–48h) ([1]; Small intestine): 13.99 µg·h/g
AUCINF ([1]; Small intestine): 19.76 µg·h/g
Cmax ([1]; Small intestine): 6.44 µg/g
AUC(0–48h) ([1]; Spleen): 15.18 µg·h/g
AUCINF ([1]; Spleen): 35.21 µg·h/g
Cmax ([1]; Spleen): 4.14 µg/g
AUC(0–48h) ([1]; Stomach): 12.99 µg·h/g
AUCINF ([1]; Stomach): 15.13 µg·h/g
Cmax ([1]; Stomach): 10.87 µg/g
Gd concentration in the tested tissues besides the kidneys ([1]; rats, biodistribution study, level to which it decreased, time not given): ≤ 1.0 µg/g
average remaining percentage of intact MT218 ([2]; 1 h): 83.47%
average remaining percentage of intact MT218 ([2]; 3 h): 48.79%
average remaining percentage of intact MT218 ([2]; 6 h): 12.87%
average remaining percentage of intact MT218 ([2]; 28 h): 5.21%
average remaining percentage of intact MT218 ([2]; 48 h): 3.97%
enzymatic degradation half-life (t1/2) [2]: 2.63 h
binding ratio to plasma proteins ([3]; 50 μM): 47.31%
binding ratio to plasma proteins ([3]; 80 μM): 45.15%
binding ratio to plasma proteins ([3]; 110 μM): 40.50%
remaining MT218 [4]: 82.9%
relative CYP2C8 activity, of the negative controls [5]: 52.5%
inhibition rate [6]: 24.25%
inhibition of OAT1 transporter activity [7]: no inhibition potential
inhibition of MATE2K transporter activity [8]: no inhibition potential
average inhibition of the hERG currents ([9]; 30.69 μM): 36.87% ± 6.93%
average inhibition of the hERG currents ([9]; 103.54 μM): 52.19% ± 0.82%
inhibition of OATP1B1 transporter activity [10]: no inhibition potential
effect on parameters of CNS function [11]: No MT218-related effect
average remaining percentage of intact MT218 ([12]; 1 h): 89.19%
average remaining percentage of intact MT218 ([12]; 3 h): 71.45%
average remaining percentage of intact MT218 ([12]; 6 h): 47.81%
average remaining percentage of intact MT218 ([12]; 28 h): 11.23%
average remaining percentage of intact MT218 ([12]; 48 h): 5.38%
enzymatic degradation half-life (t1/2) [12]: 5.85 h
Kd [13]: 3.45 µM
